PubChem BioAssay AID652260 (The Scripps Research Institute Molecular Screening Center, 2013)
About 1,000 (29%) of roughly 3,500 compounds were called active. The list is a sample of the results. A number with no mark means an inactive call.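 How the source made its calls: active means activation above its plate's cutoff, the mean activation of tested wells plus 3 SD (cut at about 7.9% in these data); inactive means the rest.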

Experiment: SMARCA2 (BRM) function activators, confirmation, cell-based, luminescence, triplicate (AID 652260)
Details: MG213 cells, MMTV-luciferase with dexamethasone, overnight, at 9.1 µM, active compounds read high, DMSO wells 0%, reference activator 100%, MG213 cells expressing E1A, Rb sequestered
Summary of the method: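 System: MG213 cells (E1A-transduced) carrying MMTV-luciferase reporter; buffer or medium: 2.5% FBS medium with dexamethasone; probe or stimulus: 0.1 µM dexamethasone stimulus; compound: 9.1 µM single dose; timing: compound exposure 24 h at 37 °C after 1-day dexamethasone priming; signal: luciferase luminescence (OneGlo); control set: DMSO wells as low control, reference activator compound as high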

SMILES	activation
O=C(NCc1ccccn1)c1cnc2sccn2c1=O	1.34%
CCNC(=S)N1CCN(c2ncccn2)CC1	-2.06%
Cc1ccc(-n2c(SCC(=O)N3CCC(C(=O)O)CC3)nc3ccccc3c2=O)cc1C	4.21%
c1ccc2cc3c(NCCN4CCOCC4)ccnc3cc2c1	34.6% (active)
Cc1ccc(-c2c(C)n([O-])c3c([n+]2=O)CCC3)cc1	6.67%
COc1cc(CN2CCC(C(N)=O)CC2)ccc1OCc1ccccc1	13% (active)
Cc1nc(-c2nnc(SCC(=O)Nc3cc(C(F)(F)F)cc(C(F)(F)F)c3)n2C)cs1	-3.07%
CCN(CC)CCNC(=O)c1ccc(NC(=O)c2cc(-c3ccncc3)nc3ccccc23)cc1	5.3%
O=C(CCCc1ccccc1)NCc1ccccc1	8.8% (active)
Cc1ccc(C(=O)NNC(=O)c2cccs2)cc1	1.93%
Fc1ccc(/C=N/Nc2nc(-c3cccnc3)nc3ccccc23)cc1	4.27%
COC(=O)Cc1nnn2c1[C@H](C)[C@H](c1ccccc1[N+](=O)[O-])OCC2	0.13%
Cc1ccc(O)c(CNc2nc3ccccc3n2C)c1	9.22% (active)
O=c1c2c(nc3n1CCCCC3)sc1c(O)cccc12	15.2% (active)
Oc1cccc2ccc(/C=C/c3ccc(Br)s3)nc12	12.9% (active)
COc1ccc(C(=O)N/N=c2\oc3ccccc3cc2C(N)=O)cc1	1.59%
COCC1CCN(C(=O)C2CCC(=O)N(Cc3cccc(C(F)(F)F)c3)C2)CC1 (stereo not drawn)	2.05%
CC(C)Cc1nnc(NC(=O)CCNC(=O)c2ccccc2Cl)s1	-0.13%
CC1(C)CC(=O)C=C(NCCCNC2CCCCC2)C1	-0.17%
CCOC(=O)c1sc2nc(CSc3ccccc3)[nH]c(=O)c2c1C	-0.16%
CC(C)c1ccc(NC(=S)NC2CC3C=CC2C3)cc1 (stereo not drawn)	6.89%

SMILES	activation
CC(=O)c1sc(NC(=O)c2ccc(C)cc2)nc1C	6.35%
O=C(Nc1cccc([N+](=O)[O-])c1)c1ccc2c(c1)OCO2	3.25%
CCCCn1nnnc1C(c1cc2ccccc2o1)N(C)Cc1ccc(Cl)c(Cl)c1 (stereo not drawn)	-4.28%
COc1ccc(/C=C/C(=O)Nc2ccc(C34CC5CC(CC(O)(C5)C3)C4)cc2)cc1OC	15.3% (active)
Cc1cc(-n2cnc(-c3cn(C)nc3C)n2)no1	3.17%
Cc1ccc(C(=O)CSc2ccccc2C(=O)O)cc1	16.1% (active)
CN(C)C(CNC(=O)c1ccc(OCc2cn3ccccc3n2)cc1)c1ccco1 (stereo not drawn)	2.21%
CCOC(=O)c1c(C)[nH]c(C2=NNC(=NC(C)COC)SC2)c1C (stereo not drawn)	10.6% (active)
Cc1ccc(S(=O)(=O)c2c[nH]c3ccc(Cl)cc3c2=O)cc1	0.08%
O=C(Nc1ccc2nccnc2c1)c1ccco1	5.96%
COc1ccc2ccccc2c1CNCc1ccccn1	0.73%
N#Cc1ccccc1NC(=O)c1cccc(COc2ccc(Cl)cc2Cl)c1	4.05%
COc1ccc(OCCCC(=O)NCCc2ccccc2)cc1	1.28%
O=C(OCC(=O)c1cccs1)C1=COCCO1	8.33% (active)
Cn1c2ccc(F)cc2c2nnc(NN)nc21	-1.11%
COC(=O)c1ccc(/C=C2/C(=O)Oc3ccccc32)cc1	-2.13%
Cn1sc(=O)c2cc(S(=O)(=O)NC3CC3)ccc21	-1.88%
COc1ccc(-c2cc3ncccc3cn2)cc1	8.92% (active)
CN(C)CCNC(=O)c1cccc(-c2cnc3c(NC=O)cc(-c4cccc(C(F)(F)F)c4)cn23)c1	-12.7%
O=C(Cn1ncc(N2CCCC2)c(Br)c1=O)c1ccc(Cl)cc1	3.52%
CC(C)(C)NC(=O)C(CCc1ccccc1)n1c(=O)c(-c2ccccc2)nc2ccccc21 (stereo not drawn)	8.75% (active)

SMILES	activation
O=C(C1CCC1)N1CCN(S(=O)(=O)c2ccc([N+](=O)[O-])cc2)CC1	0.04%
CC(C)(C)c1ccc(NC(=O)NCc2ccco2)cc1	14.5% (active)
CCCOc1ccc(-c2nc(N)n[nH]2)cc1	4.15%
Cc1noc(C)c1S(=O)(=O)N(C)C[C@H]1Oc2c(NC(=O)Nc3ccc4c(c3)OCO4)cccc2C(=O)N([C@H](C)CO)C[C@@H]1C	-2.45%
CC(=O)c1ccc(NC(=O)c2sc3nc4n(c(=O)c3c2C)CCCCC4)cc1	-0.4%
CC(=O)c1sc(N/N=C\c2ccc(C)cc2)nc1C	6.84%
C=C1C(=O)[C@]23C[C@H]1CCC2[C@@]1(C)C(C[C@@H]3O)[C@](C)(C(=O)O)CC[C@@H]1O (stereo partly drawn)	28.4% (active)
Cc1ccsc1C(=O)N/N=C/c1ccc([N+](=O)[O-])cc1	6.1%
COc1ccc(C(=O)Nc2ccc3c(c2)OCO3)cc1OC	7.86% (active)
COc1ccc(C(=O)NC2=NCCS2)c(OC)c1	10.5% (active)
COCC(C)n1c(SCc2ccc(C(=O)OC)o2)nc2ccccc2c1=O (stereo not drawn)	0.09%
CCc1c(C)c2ccc(OC3CCCCC3=O)cc2oc1=O (stereo not drawn)	12.2% (active)
Cc1cccc(-n2c(O)c(C=Nc3ccccc3N)c(=O)[nH]c2=O)c1	11.1% (active)
O=C1Cc2cc(S(=O)(=O)Nc3cccc(F)c3)ccc2N1	0.74%
O=C(Nc1cccc([N+](=O)[O-])c1)N1CCc2ccccc2C1	5.56%
Cc1cc(C(=O)NNC(=S)Nc2ccccc2C)cs1	3.37%
CCc1cc2c(=O)c(-c3ccon3)c(N)oc2cc1OC	14% (active)
Cc1ccc(NC(=O)c2cnc(SCC(=O)NCC3CCCO3)n(C)c2=O)cc1 (stereo not drawn)	9.35% (active)
Cc1n[nH]c(=O)nc1N/N=C/c1cccs1	3.07%
Cc1ccc(S(=O)(=O)NC(C)C(=O)NCc2ccc(Cl)cc2)cc1 (stereo not drawn)	-3.9%
COc1cccc(OCCOc2cccc(/C=N/n3cnnc3)c2)c1	3.85%
